The list is not random: actives were taken first. Their share in the collection is about 1.7%.
core dimer inh – inhibitors of HCV core protein dimerization, primary screen, biochemical, TR-FRET, high-throughput. TR-FRET GST/Flag-core106 dimerization, 1536-well. inhibition, % at 5 µM. 300,000 compounds, 0.33% hits. AID 1899, 2009;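 active = inhibition above the mean of all tested compounds plus 3 SD, set per screening campaign, cut at about 45% in these data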
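Test system: GST/Flag-tagged HCV core106 proteins; Medium: KF-containing HEPES buffer, pH 7.45, DTT, CHAPS, BSA; Times: compound-protein-antibody incubation 4 h at 22.5 °C; Detection: TR-FRET 671 and 617 nm emission; Benchmarks: wells lacking GST-core106 and wells with excess unlabelled core106.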
EBNA-1 inh – EBNA-1 DNA-binding inhibitors, primary screen, biochemical, fluorescence polarization; inhibition, % at 14.8 µM; 300,000 compounds, 0.34% hits; AID 1950, 2009; in the data active = inhibition above about 28%
ZTA counter – blocks Epstein-Barr virus ZTA, an EBNA-1 counter-screen | ZTA-DNA binding, fluorescence polarization | inhibition, % at 11 µM | 320,000 compounds, 0.15% hits; in the data active = inhibition above about 33%
Target sequence (P03206 whole entry, looked up): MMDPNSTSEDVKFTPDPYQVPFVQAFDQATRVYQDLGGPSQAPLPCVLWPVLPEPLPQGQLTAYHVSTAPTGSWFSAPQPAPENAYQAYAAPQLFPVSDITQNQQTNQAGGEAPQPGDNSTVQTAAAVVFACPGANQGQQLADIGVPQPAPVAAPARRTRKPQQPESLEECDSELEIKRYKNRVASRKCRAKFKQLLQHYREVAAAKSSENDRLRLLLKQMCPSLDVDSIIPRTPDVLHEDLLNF
PP5 inh – PP5 phosphatase inhibitors, primary screen, biochemical, fluorescence | inhibition, % at 6.7 µM | purified PP5c, OMFP substrate fluorescence | AID 1987, 2009 | 320,000 compounds, 0.18% hits;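 active = inhibition above the campaign's mean inhibition across all tested compounds plus 3 SD, cut at about 9.5% in these data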;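 also: 0% = DMSO only and 100% = 100 µM cantharidin control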
PP1 counter – PP1-alpha phosphatase inhibitors, primary screen, counter-screen for PP5 inhibitor project, biochemical, fluorescence, OMFP substrate, single point | Serine/threonine-protein phosphatase PP1-alpha catalytic subunit (Homo sapiens), P62136 | 320,000 compounds, 0.9% hits | inhibition, % at 6.7 µM | AID 2235, 2010 | purified PP1alpha;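 active = inhibition above the mean inhibition of all tested compounds plus 3 SD, computed separately for each screening campaign, cut at about 15% in these data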
Target sequence (P62136 whole entry, looked up): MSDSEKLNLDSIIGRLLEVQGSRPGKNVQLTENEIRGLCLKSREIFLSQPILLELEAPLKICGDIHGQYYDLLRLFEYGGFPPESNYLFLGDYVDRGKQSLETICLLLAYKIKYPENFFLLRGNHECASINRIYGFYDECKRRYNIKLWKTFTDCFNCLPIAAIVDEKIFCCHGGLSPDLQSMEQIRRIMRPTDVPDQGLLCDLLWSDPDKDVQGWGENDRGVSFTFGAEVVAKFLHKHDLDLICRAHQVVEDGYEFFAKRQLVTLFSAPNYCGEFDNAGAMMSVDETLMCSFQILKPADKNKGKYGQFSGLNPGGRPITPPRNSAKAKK
EBNA-1 confirm – EBNA-1 DNA-binding inhibitors, retest, confirmation, biochemical, fluorescence polarization, triplicate; shares compounds with EBNA-1 inh; AID 2292, 2010; 830 compounds, 35% hits; inhibition, % at 14.8 µM; Recombinant EBNA-1 DBD, Cy5-DNA fluorescence polarization;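 active = mean inhibition across replicates above a set limit taken from the earlier primary screen, cut at about 28% in these data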;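 also: plate controls were EBNA-1 protein with DMSO for no effect and wells lacking EBNA-1 for full effect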
ZTA counter trip – EBV Zta DNA binding inhibitors, counter-screen for EBNA-1 inhibitor project, biochemical, fluorescence polarization, triplicate; shares compounds with EBNA-1 inh; Zta-ZRE DNA binding, Cy5 fluorescence polarization; inhibition, % at 11.1 µM; 830 tested, under 10 active; AID 2328, 2010;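 active = mean inhibition over triplicates above a set limit taken from the primary EBNA-1 screen, cut at about 37% in these data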;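 also: purified full length Zta protein with Cy5 labeled ZRE DNA probe; 0% = Zta with DMSO and 100% = wells lacking Zta protein; inhibitors lower polarization by freeing the labeled DNA probe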
* = called active by the depositor; . = no result shown; + = active, no number.

SMILES	core dimer inh	EBNA-1 inh	ZTA counter	PP5 inh	PP1 counter	EBNA-1 confirm	ZTA counter trip
Cc1ccc(S(=O)(=O)/N=C(\N)Nc2nc(C)c3ccc(C)cc3n2)cc1	12	37*	8	2	-1	15	-1
Cc1cccc(NC(=O)c2cc(S(=O)(=O)N3CCc4ccccc43)cn2C)c1C	7	28*	10	2	2	39*	-8
CC(NC(=O)COc1ccc(/C=N/NC(=O)C(=O)Nc2ccccc2Br)cc1)c1ccccc1 (stereo not given)	7	34*	-10	-1	-4	50*	9
COc1cnc(-c2ccccc2)nc1Oc1cccc(C)c1	0	2	-2	5	0	.	.
CCN(CC(=O)NC(C)(C)C)C(=O)c1ccccc1SCC(=O)NC1CCCCCCC1	1	-18	-15	2	-9	.	.
Cc1ccc(S(=O)(=O)N(CC(=O)N/N=C\c2cccs2)c2cccc3cccnc23)cc1	28	32*	-5	4	1	28*	-4
C=CCNC(=S)NNC(=O)c1cccc(Br)c1	-10	-12	1	1	0	.	.
CCn1nnc(-c2ccccc2NC(=O)c2cccc(-n3cnnn3)c2)n1	1	87*	-1	3	-2	83*	10
C/C(=N\NC(=O)c1c(Br)c(C)nn1C)c1ccc(NC(=O)c2ccoc2C)cc1	-3	63*	9	2	-5	72*	9
CCC1(C)NC(=O)N(CC(=O)Nc2sc3c(c2C(=O)OC)CCCCC3)C1=O (stereo not given)	2	9	-5	4	2	.	.
Cc1c(C#N)c(N)nc2c3c(sc12)NC(=O)CC3c1ccccc1 (stereo not given)	4	63*	-23	3	-4	25	-2
CN(C(=O)c1cc(-n2cnnc2)ccc1Cl)c1ccccc1	-8	-8	-16	2	3	.	.
N#C/C(=N\Nc1cccc(C(F)(F)F)c1)C(=O)c1csc(-c2cccnc2)n1	3	50*	-5	5	8	0	4
COc1ccc(-n2nc(C(=O)NCC(=O)NCc3cccc(F)c3)c3ccccc3c2=O)cc1Cl	13	28*	22	2	10	-7	6
CC(OC(=O)/C=C/c1ccc2ccccc2n1)C(=O)NCc1ccccc1 (stereo not given)	2	-1	-11	0	-4	.	.
C/C(=N\NC(=O)C1=NNC(=O)C1C)c1cccs1 (stereo not given)	-21	2	-29	0	0	.	.
COc1cccc(/C=N/NC(=O)C(=O)Nc2ccccc2OC(F)(F)C(F)F)c1	5	30*	13	1	-3	24	5
O=C(NCCc1c[nH]c2ccccc12)C(=O)Nc1ccccc1	21	35*	5	4	2	2	-8
Cc1ccc(C)c(S(=O)(=O)Nc2ccc(C(=O)NCCCN3CCOCC3)cc2)c1	-2	0	2	-2	-8	.	.
C=CCNC(=S)NNC(=O)c1ccccc1	0	77*	4	-2	-3	-3	7
CC1CC1C(=O)OCC(=O)NNC(=O)c1ccc([N+](=O)[O-])cc1 (stereo not given)	.	.	-4	0	-3	.	.
O=C(c1ccc(S(=O)(=O)N2CCCCCC2)cc1)N1CCC(CN2C(=O)c3cccc4cccc(c34)C2=O)CC1	28	30*	4	-2	0	-5	4
O=C(NCCN1C(=O)S/C(=C\c2cccs2)C1=O)c1ccc(=O)[nH]c1	3	-10	-9	-1	-3	.	.
CCOC(=O)CN1C(=O)C2Cc3ccccc3CN2C1=S (stereo not given)	3	-11	-3	2	-3	.	.
Cc1nn(C)c(C(=O)N/N=C/c2ccc(-c3ccccc3)cc2)c1Cl	12	37*	6	-1	6	28*	25
SMILES	core dimer inh	EBNA-1 inh	ZTA counter	PP5 inh	PP1 counter	EBNA-1 confirm	ZTA counter trip
Cc1nn(CSc2c(F)c(F)c(F)c(F)c2F)c(C)c1[N+](=O)[O-]	.	.	4	4	-4	.	.
Cc1cc(Cl)ccc1OCC(=O)NC(=S)Nc1ccccc1N1CCOCC1	8	44*	14	1	-1	38*	8
CCOc1ncccc1C(=O)OCC(=O)Nc1ccc(C(N)=O)cc1	0	+	-5	-1	-1	7	11
COc1ccc(C(=O)NC(=S)N(C)Cc2ccccc2)cc1Br	5	45*	4	0	0	23	2
Cc1cc(C)cc(NC(=O)Cn2c(-c3ccccc3Cl)nc3ccccc32)c1	0	60*	1	4	3	-10	-9
CS(=O)(=O)NNC(=O)c1csc(Cc2c(Cl)sc3ccc(Cl)cc23)n1	6	40*	11	-1	0	41*	6
Clc1ccccc1Nc1ncnc2c1nnn2Cc1ccccc1	2	-8	-8	3	2	.	.
Cc1c(C(=O)Nc2cccc(F)c2)cnn1-c1ccccc1	-3	-2	-1	0	0	.	.
CCCN(C(=O)c1nc2nc(C)cc(C)n2n1)c1c(N)n(Cc2ccccc2)c(=O)[nH]c1=O	.	.	-5	4	-3	.	.
Cc1cnc(C(=O)Nc2ccc(S(=O)(=O)N(C(C)C)C(C)C)cc2)cn1	-9	28*	0	1	1	-1	0
COc1ccc(-c2nc(C(=O)NCCCN3CCOCC3)cc3c2[nH]c2ccccc23)cc1OC	-3	-1	-1	2	0	.	.
COc1ccccc1CN1[C@@H](CC(=O)O)c2cc(F)ccc2S1(=O)=O	-7	-20	-3	5	-2	.	.
COc1ccc(NC(=O)c2cccc(NC(=O)c3ccccc3)c2)cc1	-3	68*	-13	-2	2	-5	-4
Cc1nnc(NC(=O)CCn2c(=O)oc3ccccc32)s1	-20	-6	-8	-6	-8	.	.
COc1ccc2nc(SCC(=O)NC3CCCC3)c(C)cc2c1	-3	-9	-8	1	4	.	.
CCOC(=O)c1sc(NC(=O)COc2ccc3c(c2)OCO3)nc1C	7	65*	10	1	4	124*	3
CCOC(=O)C1=C(O)C(=O)NC(c2ccccc2)=C(OCC)C1	3	-2	5	1	-1	.	.

From PubChem BioAssay
